From PubChem
bovine MsrA act = activates bovine MsrA enzyme; activation, % at 10.6 µM; 360,000 compounds, 0.3% hits; AID 602163; purified bovine MsrA, absorbance read-out; in the data active = activation above about 7.5%;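 also: 0% = vehicle and 100% = reference activator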
proCasp3 act = activators of human procaspase-3; P42574; recombinant procaspase-3 D3A, Ac-DEVD-pNA absorbance 405 nm; activation, % at 8.5 µM; 330,000 compounds, 0.11% hits; AID 463141;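 active = activation above the mean of all tested compounds plus 3 SD, cut at about 21% in these data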;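 also: 0% = DMSO alone and 100% = DMSO wells spiked with extra 5 µM PC-3 D3A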
Target sequence (P42574 whole entry D9A/D28A/D175A): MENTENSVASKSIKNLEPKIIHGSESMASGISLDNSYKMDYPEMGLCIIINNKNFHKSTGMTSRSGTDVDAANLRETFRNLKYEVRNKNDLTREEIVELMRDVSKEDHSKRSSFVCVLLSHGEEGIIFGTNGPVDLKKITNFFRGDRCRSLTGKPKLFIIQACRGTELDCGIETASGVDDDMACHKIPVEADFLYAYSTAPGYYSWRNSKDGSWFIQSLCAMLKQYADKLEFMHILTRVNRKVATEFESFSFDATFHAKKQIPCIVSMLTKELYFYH
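System: Procaspase-3 D3A mutant. Medium: Zinc-free 300 mM NaCl, 50 mM HEPES, 0.01% Triton X-100. Schedule: 1 h preincubation plus 2 h reaction at 25 °C. Measured by: 405 nm absorbance of p-nitroaniline, reads at 0 and 120 min. Read-out: percent activation relative to control range.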
MsrA inhibitor = bovine MsrA inhibition | purified bovine MsrA, absorbance read-out | inhibition, % at 15.5 µM | 360,000 compounds, 0.75% hits | AID 651718; in the data active = inhibition above about 4.5%;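 also: 0% = vehicle wells with enzyme and 100% = reference inhibitor wells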
procasp7 counter = activates human procaspase-7, counter-screen for procaspase-3 activators; P55210; recombinant procaspase-7, Ac-DEVD-pNA absorbance 405 nm; D23A/D198A/D206A triple mutant, cannot self-cleave; scale: DMSO 0, 5 µM enzyme 100; activation, % at 8.5 µM; 330,000 compounds, 0.093% hits; AID 463210;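 active = percent activation above the screen-wide mean plus 3 SD, cut at about 25% in these data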
Target sequence (P55210 whole entry D23A/D198A/D206A): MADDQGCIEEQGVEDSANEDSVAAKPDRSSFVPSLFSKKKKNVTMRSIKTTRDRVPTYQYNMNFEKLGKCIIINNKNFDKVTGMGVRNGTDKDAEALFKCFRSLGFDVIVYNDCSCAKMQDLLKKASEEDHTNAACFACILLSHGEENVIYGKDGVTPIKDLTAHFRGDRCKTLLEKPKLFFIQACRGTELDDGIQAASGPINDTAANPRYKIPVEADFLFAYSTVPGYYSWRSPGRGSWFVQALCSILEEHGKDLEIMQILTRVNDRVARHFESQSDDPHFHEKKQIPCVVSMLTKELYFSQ
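Test system: Procaspase-7 triple mutant (PC-7 D3A). Also added: Ac-DEVD-pNA substrate, 400 µM as added. Schedule: 1 h enzyme–compound preincubation and 2 h substrate reaction, both 25 °C. Signal: p-Nitroaniline absorbance at 405 nm, read at 0 and 120 min. Control set: low DMSO alone, high DMSO plus 5 µM PC-7.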
MsrA act confirm = confirmation of bovine methionine sulfoxide reductase A activators; shares compounds with bovine MsrA act; purified bovine MsrA, absorbance read-out; activation, % at 10.6 µM; 1,000 compounds, 12% hits; AID 602270; in the data active = activation above about 4%;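 also: enzyme coupled to thioredoxin and thioredoxin reductase with NADPH; 0% = vehicle wells and 100% = reference activator wells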
An asterisk follows results filed as active; · = not tested or not shown. Only some compounds are listed: those with a hit (about 1.2% of all), similar ones and a draw of the others.

SMILES	bovine MsrA act	proCasp3 act	MsrA inhibitor	procasp7 counter	MsrA act confirm
COc1ccc(-n2c(N)c(C(=O)NCc3ccco3)sc2=S)cc1	-3	-4	1	-11	·
COC(=O)C1=C(C)N(Cc2cccc(C(F)(F)F)c2)C(=NCc2ccc(OC)cc2)NC1c1cccc(F)c1 (stereo not given)	·	·	-1	·	·
COc1ccc(NS(=O)(=O)c2cccc(C(=O)NCC(c3ccc(OC)cc3)N3CCCC3)c2)cc1 (stereo not given)	-1	10	0	6	·
CC(C)[C@H](NS(=O)(=O)c1ccc(F)cc1F)C(=O)N1CCC[C@H]1C(=O)NCCc1ccccc1Cl	·	·	0	·	·
CCCC(=O)OC[C@H]1CN(C2CCCC2)S(=O)(=O)c2c(Oc3ccc(F)cc3)cccc2O1	·	·	0	·	·
CC(C)N(c1cc(=O)nc2ccccn12)C(C)C	·	·	0	·	·
COc1cc([N+](=O)[O-])ccc1NC(=O)NCC1CCN(Cc2ccc(Cl)cc2)CC1	22*	-17	1	3	-2
O=C(CSc1nc2ncccc2[nH]1)c1cccc([N+](=O)[O-])c1	8.8*	-9	0	-6	-2
COc1cc(/C=N/NC(=O)c2cccc(NC(=O)c3ccccc3C)c2)ccc1O	-1	1	1	8	·
COc1ccc(C(=O)N/C(=C\c2ccc3c(c2)OCO3)C(=O)Nc2ccc(C(=O)O)cc2)cc1	-13	-3	4	-3	·
COC(=O)[C@]12C[C@H](CC(=O)NCc3cccs3)C(=O)N(Cc3ccc4c(c3)OCO4)C1=C[C@H](C(C)(C)C)O[C@@H]2C	·	·	1	·	·
Cc1cccc(C)c1NC(=O)N1CCC(n2cnc3ccccc32)CC1	-3	-8	-1	-8	·
Cc1c(Cl)cccc1Nc1n[nH]c(=S)s1	9.6*	·	1	·	0
O=C(COC(=O)c1ccc([N+](=O)[O-])s1)Nc1ccccc1	23*	6	0	5	11*
COc1ccc(C2CC(=O)C(c3ccccc3OC)=CN2Cc2ccccc2)cc1 (stereo not given)	·	·	2	·	·
O=C(Nc1n[nH]c(=S)s1)c1ccco1	8.7*	-6	2	-6	2
CCc1ccc(C(O)(C(C)C)C(CN2CCOCC2)c2ccccc2)cc1 (stereo not given)	8.1*	·	1	·	1
CC1(C)CC(=O)C2=C(C1)N(CC1CCCO1)C(=O)NC2(C(F)(F)F)C(F)(F)F (stereo not given)	11*	-13	0	-1	-1
Cc1cc(NC(=O)CCCC(=O)OCC(F)(F)C(F)F)cc(C)c1C(=O)O	8.3*	2	-1	-6	-3
CCCC(=O)Nc1ccc(C(=O)COC(=O)C2=COCCO2)cc1	8.1*	·	0	·	0
COc1cccc(/C=N/NC(=O)c2cnccn2)c1	-8	-2	0	5	·
CC(C)C[C@H]1COc2cccc(F)c2S(=O)(=O)N1	·	·	-1	·	·
CCOC(=O)C1=C(CSc2nc3c(cc2C#N)CN(C)CC3)OC(N)=C(C#N)C1c1ccc(Cl)cc1 (stereo not given)	9.6*	-25	0	-33	-2
CC(C)c1[nH]nc2c1C(c1cccc(C(F)(F)F)c1)NC2=O (stereo not given)	·	·	0	·	·
CCCCCCCCN1C(=O)[C@@H](CC(=O)N2CCN(C(=O)C3CC3)CC2)C[C@@]2(C(=O)OC)C1=C[C@H](C(C)(C)C)O[C@@H]2C	·	·	0	·	·
SMILES	bovine MsrA act	proCasp3 act	MsrA inhibitor	procasp7 counter	MsrA act confirm
O=C(OCCN1CCCC1)C1(c2ccccc2)CCCC1	9.6*	·	0	·	-2
C=C1CCC[C@]2(C)C[C@H]3OC(=O)C(CNCCN(CC)CC)[C@H]3CC12 (stereo not given in full)	8.4*	-2	-1	-14	-1
Cc1nnc(N/N=C/c2ccc([N+](=O)[O-])cc2)n1N	21*	1	2	0	-3
N#Cc1ccccc1OCCCN1CCC(C(O)(c2ccccc2)c2ccccc2)CC1	8.3*	·	-1	·	-2
COC(=O)Cc1[nH]n(-c2nc3ccccc3s2)c(=O)c1C(C)=Nc1ccc(Cl)cc1	8.2*	-1	2	-5	-1
COc1cc(/C=N/NC(=O)c2cccc([N+](=O)[O-])c2)ccc1OCc1ccc(C)cc1	8.3*	-1	-1	11	-1
CC1CCCCN1C(=O)CSc1nnc(-c2ccco2)n1C (stereo not given)	26*	-9	1	-2	-1
CC[C@H]1C(=O)[C@@H](Cc2ccccc2)[C@@H]2CCN3C(=O)CCC[C@H]1[C@H]23	17*	·	1	·	-1
CC(C)(C)c1cc(NC(=O)c2ccco2)n(-c2ccccc2)n1	16*	-8	1	-9	-1
COc1ccccc1NC(=O)c1ccccc1Nc1ccccc1	10*	-6	0	5	-1
Cc1cccc(-c2n[nH]c(=S)n2/N=C/C=C/c2ccco2)c1	-3	-8	2	-21	·
COC(=O)N1C[C@H](OCc2ccccc2)[C@H]2C[C@@H]1c1ccccc1O2	·	·	1	·	·
Cc1ccc2cc(C#N)c(N3CCCN(S(=O)(=O)c4ccccc4)CC3)nc2c1	8.7*	-16	0	-29	-3
COc1ccccc1C(=O)N/C(=C\c1cn(C)c2ccccc12)C(=O)NCCN1CCOCC1	-3	·	4	·	·
CS(=O)(=O)c1ccc(N)c(SSc2cc(S(C)(=O)=O)ccc2N)c1	14*	-13	1	-38	9.8*
C#CCNC(=O)C[C@H]1C[C@@]2(C(=O)OC)C(=C[C@H](C(C)(C)C)O[C@@H]2C)N(Cc2ccc3c(c2)OCO3)C1=O	·	·	1	·	·
C#CCN1C=C(C(=O)OCC)C(C)NS1(=O)=O (stereo not given)	-1	0	0	-1	·
O=C(Nc1ccc(Cl)cc1)Nc1ccccn1	8.4*	2	1	5	-2
Cc1ccc(C=NNc2nc3c([nH]2)c(=O)n(C)c(=O)n3C)cc1	-5	·	2	·	·
CCOC(=O)c1sc(=S)n(-c2ccccc2OC)c1N	8.4*	-10	3	-9	-6
Cc1[nH]c2ccccc2c1CC(=O)O	13*	-3	1	6	-2
COC(=O)CNC(=O)COC(=O)/C=C/c1ccc2ccccc2n1	8.7*	9	2	0	-3
C[C@H](O)[C@@H]1C(=O)N2CCc3c([nH]c4c(-c5ccccc5)cccc34)[C@@H]2C[C@@H]1N(C)C(=O)/C=C/c1ccccc1	·	·	-1	·	·
NC1=C(Br)C(=O)c2ccccc2C1=O	9.7*	6	1	-6	9.4*
Cc1cc(=O)oc2cc(OC(=O)c3ccccc3)ccc12	6	-5	2	-4	·
Cc1cc(CN(C)C(=O)c2ccc(OC3CCN(CCc4ccccc4)CC3)cc2)on1	11*	0	-1	9	1
Cn1c(=O)c(=O)n(C)c2cc(N3CCCC3)c(NS(=O)(=O)c3ccc(F)cc3)cc21	-2	-4	3	-2	·
Cc1ccc(/C=N/Nc2nncn2N)cc1	8.5*	-8	0	-11	-1
